Bioassay records from PubChem.
MPTP inh = blocks calcium-induced mitochondrial swelling; isolated mouse mitochondria, Ca2+ swelling absorbance, 30 min; inhibition, % at 10 µM; hit rate 1.4% among 360,000;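 active = inhibition of 50% or more, scaled per plate between neutral and stimulator controls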
SENP1 inh = blocks the human SENP1 SUMO protease catalytic domain; Q9P0U3; recombinant SENP1 catalytic domain, CyPet-SUMO1-YPet FRET cleavage; inhibition, % at 10 µM; hit rate 0.21% among 360,000; AID 624204;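 active = inhibition at least 30% at 10 µM, raw YFP signal under a set limit, fluorescence ratio 0.5 to 1.5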
Target sequence (Q9P0U3 419-644 limits assumed): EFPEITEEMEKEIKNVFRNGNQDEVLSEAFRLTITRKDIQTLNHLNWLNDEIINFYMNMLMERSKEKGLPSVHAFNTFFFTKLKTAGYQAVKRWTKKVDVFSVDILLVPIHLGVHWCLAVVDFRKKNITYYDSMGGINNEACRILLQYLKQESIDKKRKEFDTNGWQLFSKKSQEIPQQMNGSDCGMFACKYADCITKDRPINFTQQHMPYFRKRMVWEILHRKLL
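Assay system – human recombinant His6-tagged SENP1 catalytic domain enzyme · Input – SENP1 enzyme, 20 pM final · Buffer or medium – Tris pH 8 buffer plus EDTA, NaCl, BME, BSA, NP40, catalase · Schedule – 50 min reaction at room temperature · Technique – FRET read of cyan and yellow fluorescence · Control set – no-enzyme wells low, DMSO-plus-enzyme wells high control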
EBI2 antag = antagonists of human EBI2 receptor; AID 651636; inhibition, % at 5 µM; EBI2 beta-arrestin recruitment, luminescence, 7a,25-OHC stimulated; hit rate 0.81% among 360,000; P32249; in the data active = inhibition above about 38%;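 also: enzyme fragment complementation signal reports receptor beta-arrestin coupling in cells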
Target sequence (P32249 whole entry, looked up, the tested form may be a part): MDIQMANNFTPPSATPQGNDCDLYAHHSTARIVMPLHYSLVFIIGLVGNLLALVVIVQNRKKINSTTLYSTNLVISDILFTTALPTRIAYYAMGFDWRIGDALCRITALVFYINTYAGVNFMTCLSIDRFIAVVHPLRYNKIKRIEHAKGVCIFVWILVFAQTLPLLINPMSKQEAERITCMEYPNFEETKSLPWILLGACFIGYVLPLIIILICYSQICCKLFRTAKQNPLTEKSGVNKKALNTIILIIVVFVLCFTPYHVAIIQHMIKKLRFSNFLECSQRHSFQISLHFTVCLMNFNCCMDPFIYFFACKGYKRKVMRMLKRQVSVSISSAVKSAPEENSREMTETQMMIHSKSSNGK
NR3A LBD binder = modulates the human NR3A ligand-binding domain; NR3A LBD differential scanning fluorimetry, Tm shift; 0% = protein alone, 100% = glycine-bound protein; Tm shift relative to glycine control, % at 25 µM; hit rate 2.5% among 340,000; AID 1259313;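 active = melting temperature shift of at least 10% of the positive control shift, at one fixed dose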
Of the large screens only hits and unclear results are named; the others gave an inactive call. Compounds with a hit are over-represented: about 4.4% of the library has one in this group of screens.

CCCc1c(C(=O)N/N=C/c2ccc(OC)c(OCc3ccccc3)c2)nnn1-c1nonc1N	NR3A LBD binder 37
CC(C)OC(=O)c1sc2nc(-c3ccccc3)ccc2c1N	EBI2 antag 48
CC1CCN(Cc2c(C(=O)N/N=C/c3ccc(OC(C)C)cc3)nnn2-c2nonc2N)CC1	none
O=C(CCCN1C(=O)/C(=C/c2ccccc2Cl)SC1=S)NNC(=O)c1ccccc1	EBI2 antag 41.6
COc1cccc(/C=N/n2c(N)c(S(=O)(=O)c3cccs3)c3nc4ccccc4nc32)c1	none
O=C(COc1cccc(NC(=O)c2ccccc2)c1)c1ccccc1	none
O=C(Nc1ccc(C(=O)O)cc1)/C(=C\C=C\c1ccccc1)NC(=O)c1ccccc1Cl	none
COc1cc2cc(CCO)oc(=O)c2cc1OC	none
Cc1c(NC(=O)COC(=O)/C=C/c2ccccc2Br)c(=O)n(-c2ccccc2)n1C	none
COc1cccc(C(=O)Nc2cccc(C(=O)NCC(C)C)c2)c1	NR3A LBD binder 13
Cc1ccc(-n2c(=O)c3ccccc3n(CC(=O)C(C)(C)C)c2=O)cc1	none
N#CC[C@H](Cc1ccccc1)N1CC[C@@H](O)CCC1=O	none
COC(=O)c1cc2c(n1S(=O)(=O)c1ccc(C)cc1)C(=O)C(=O)c1[nH]cc(C(=O)OCc3ccccc3)c1-2	none
Cc1sc(NC(=O)c2cc(-c3ccccc3)nc3ccccc23)c(C(N)=O)c1C	NR3A LBD binder 17
C/C(=N\Nc1nc(N)cc(Cl)n1)c1ccc(F)cc1	none
C=C(C)COc1ccc(-c2n[nH]c(C)c2-c2ccc(OC)cc2)c(O)c1	NR3A LBD binder 12
CS(=O)(=O)c1ccc(C(=O)OCc2nnc(-c3ccccc3)o2)cc1[N+](=O)[O-]	EBI2 antag 56
CN(CCCNC(=O)c1cn(C)c2ccc(S(=O)(=O)N(C)C)cc2c1=O)c1ccccc1	NR3A LBD binder 18
COc1ccc(-c2nc(N/N=C(\C)c3ccc(O)cc3)c3ccccc3n2)cc1	NR3A LBD binder 13
COc1c(Cl)cc(Cl)cc1/C=C/C(=O)c1ccc(NC(=O)c2cccs2)cc1	NR3A LBD binder 30
Cc1ccc(NC(=O)O/N=C/c2ccc(N(C)C)cc2)cc1	NR3A LBD binder 19
O=c1cc(-c2ccsc2)oc2ccc(-c3ccc4cc[nH]c4c3)cc12	NR3A LBD binder 15
CC1=NN(c2ccccc2)C(=O)/C1=C\C=C\c1ccccc1	none
CCS(=O)(=O)N1CCN(C(=O)c2cccc3ccccc23)CC1	none
O=[N+]([O-])c1cccc2ccc(/C=C/c3ccc(F)cc3)nc12	NR3A LBD binder 24
FC(F)(F)c1ccccc1/C=N/N1CCN(Cc2ccccc2)CC1	NR3A LBD binder 18
O=C(Nc1ccc(C2SCCS2)cc1)c1ccccc1	NR3A LBD binder 15
COc1ccc(-c2cc(=O)oc3c(C)c(OC(C)C(C)=O)ccc23)cc1 (stereo unspecified)	none
O=C(NCc1cccnc1)Nc1cccc(Cl)c1	none
Cc1ccc(C(=O)N/N=C/c2ccc(OC(=O)c3ccccc3Cl)cc2)cn1	NR3A LBD binder 13
Cc1ccc(S(=O)(=O)N2CCOC2CNC(=O)C(=O)NCc2ccc(Cl)cc2)cc1 (stereo unspecified)	NR3A LBD binder 12.6
COc1cc(/C=C2\SC(=N)N(c3ccc(F)cc3)C2=O)ccc1O	NR3A LBD binder 27
O=C(NCC1CCCO1)c1ccc2c(=O)n(Cc3ccc(Cl)cc3)c(=S)[nH]c2c1 (stereo unspecified)	NR3A LBD binder 22
COc1ccc(C=NOCC(=O)OCC(=O)Nc2ccc(OC)cc2)cc1	NR3A LBD binder 42
COc1ccccc1-c1cnc(C(O)c2ccc(CN3CCCC3)cc2)[nH]1 (stereo unspecified)	none (no result: NR3A LBD binder)
Cc1nn(C)c(C(=O)Nc2cccc(CN3CCOCC3)c2)c1Br	none
Cc1ccc(-c2nn(-c3ccccc3)cc2/C=C/C(=O)Nc2nccs2)cc1	NR3A LBD binder 24
NC(=S)N/N=C/c1c[nH]c2ccc(OCc3ccccc3)cc12	NR3A LBD binder 10
Cn1cc(Br)c(C(=O)Nc2sc3c(c2C#N)CCC3)n1	none
O=C(Nc1cc(Sc2ccccn2)cc([N+](=O)[O-])c1)c1ccc([N+](=O)[O-])cc1	none
Cn1c(=O)c2c(ncn2CC(=O)OCC(=O)Nc2cc(Cl)ccc2Cl)n(C)c1=O	none
NS(=O)(=O)c1ccc(NC(=O)c2cc(Cl)sc2Cl)cc1	none
COc1cc(/C=N/NC(=O)c2c(C)nnn2-c2nonc2N)ccc1O	NR3A LBD binder 13.5
CCCc1nc(SCC(=O)N2c3ccccc3CC2C)c2c(C)c(C)sc2n1 (stereo unspecified)	none
O=C(N/N=C/c1ccc(OC(=O)c2ccco2)cc1)c1ccccn1	NR3A LBD binder 14
Cc1cccc(C(=O)Nc2nnc(SCC(=O)Nc3ccc4c(c3)oc3ccccc34)s2)c1	NR3A LBD binder 76
Cc1ccc(CNC(=O)C(=O)NCC2CCCO2)cc1 (stereo unspecified)	NR3A LBD binder 15.6
Cc1cccc(OCCCC(=O)Nc2ccc(S(=O)(=O)Nc3nccs3)cc2)c1C	none
O=C1CCCN1CC(=O)N1CCCC(Nc2cccc(F)c2)C1 (stereo unspecified)	none
COc1ccc2c(c1)c(C(=O)CN1CCc3ccccc3C1)c(C)n2C	none
O=C(Nc1cccc(NC(=O)c2cccs2)c1)c1ccc2c(c1)OCO2	none
Cc1ccc(Nc2nc(CSc3nnnn3-c3ccccc3)cs2)cc1	none
Oc1ccccc1-c1nc2c3ccccc3c3ccccc3c2[nH]1	NR3A LBD binder 37
COc1ccc(/C=C2/SC(=S)N(Cc3ccccc3)C2=O)cc1O	NR3A LBD binder 20
Oc1ccc2ccccc2c1-c1sc(Nc2ccccc2)n[n+]1-c1ccc(F)cc1	none
CCN(CC)CCNC(=O)C(=O)Nc1ccc(C(=O)OC)cc1	none
CCOC(=O)/C(C(=O)Nc1ccccc1Br)=C1/NC(C)(C)Cc2ccccc21	NR3A LBD binder 13.0
Cc1ccc(C(=O)NNc2cc(=O)n(C)c(=O)n2C)cc1C	none
CCc1cc(/C(Cc2ccc3ccccc3n2)=N\O)c(O)cc1O	NR3A LBD binder 29
O=C(NCc1ccccc1)c1ccc2c(=O)[nH]c3c(C(=O)NCC4CCCO4)sc(=S)n3c2c1 (stereo unspecified)	SENP1 inh 38
O=C(O)CC/C(=C\c1ccc(Cl)c([N+](=O)[O-])c1)c1nc2ccccc2s1	NR3A LBD binder 30
CCNc1nc(Cl)nc(-c2cn(-c3ccccc3)c3ccccc23)n1	NR3A LBD binder 12
COc1ccc(CCNc2cc(N3CCN(C(=O)c4ccccc4F)CC3)ccc2[N+](=O)[O-])cc1OC	none
CC(C)(C)N1C(=O)[C@H]2[C@@H](c3ccc(Br)cc3)N3C(=O)N(c4cccc(Br)c4)C(=O)[C@@]3(Cc3ccccc3)[C@H]2C1=O	NR3A LBD binder 10.1
COc1c(C)cc(C(=O)C2CCCN(C(=O)c3cc(C4CC4)[nH]n3)C2)cc1C (stereo unspecified)	none
COc1cccc(N2CCN(S(=O)(=O)c3ccc4c(c3)NC(=O)C(C)C(=O)N4)CC2)c1 (stereo unspecified)	none
O=C(CSc1nc2[nH]ncc2c(=O)[nH]1)Nc1ccc(Cl)cc1	NR3A LBD binder 25
CCc1nc2ccc(C(=O)NCC3CCCCC3)cn2c1N(CCC(C)C)CCN(C)C	none (no result: NR3A LBD binder)
NCc1ccccc1	none
O=C(Nc1ccc(Nc2ccccc2)cc1)c1ccc(Cl)cc1	NR3A LBD binder 32
O=C(NN1C(=O)/C(=C\c2ccc(O)c([N+](=O)[O-])c2)SC1=S)c1ccccc1Cl	SENP1 inh 33
